{"source": "paper PMC11235002", "about": "(BMJ Oncology, 2024)", "tested_on": "patients with advanced or metastatic solid tumours", "assay": "Safety: treatment-emergent adverse events", "format": "in vivo, human", "summary_of_the_method": "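Safety covered monotherapy Parts 1a/2, with oral tablet or capsule dosing twice daily on days 1–28 of 28-day cycles. TEAEs were graded by CTCAE v4.03, which counts malignant progression as an AE. Laboratory values, vital signs and physical examinations were also monitored. The safety population was all patients receiving ≥1 dose. DLTs were defined as grade 3–4 toxicities, urea cycle inhibition, or AUC0–12h >100 µg.h/mL.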", "data": [{"smiles": "C[C@H](N)C(=O)N1C[C@H](CCCB(O)O)[C@](N)(C(=O)O)C1", "note": "[INCB001158]", "values": [{"measurement": "Oedema peripheral, any-grade TEAE", "setting": "monotherapy 75 mg bid (n=7)", "value": "0 n (%)"}, {"measurement": "Vomiting, any-grade TEAE", "setting": "monotherapy 75 mg bid (n=7)", "value": "3 (42.9) n (%)"}, {"measurement": "ALT increased, any-grade TEAE", "setting": "monotherapy 100 mg bid (n=85)", "value": "4 (4.7) n (%)"}, {"measurement": "AST increased, any-grade TEAE", "setting": "monotherapy 100 mg bid (n=85)", "value": "8 (9.4) n (%)"}, {"measurement": "Abdominal pain, any-grade TEAE", "setting": "monotherapy 100 mg bid (n=85)", "value": "15 (17.6) n (%)"}, {"measurement": "Abdominal pain, grade ≥3 TEAE", "setting": "monotherapy 100 mg bid (n=85)", "value": "5 (5.9) n (%)"}, {"measurement": "Anaemia, any-grade TEAE", "setting": "monotherapy 100 mg bid (n=85)", "value": "11 (12.9) n (%)"}, {"measurement": "Anaemia, grade ≥3 TEAE", "setting": "monotherapy 100 mg bid (n=85)", "value": "4 (4.7) n (%)"}, {"measurement": "Any TEAE", "setting": "monotherapy 100 mg bid (n=85)", "value": "81 (95.3) n (%)"}, {"measurement": "Any grade ≥3 TEAE", "setting": "monotherapy 100 mg bid (n=85)", "value": "40 (47.1) n (%)"}, {"measurement": "Any irTEAE", "setting": "monotherapy 100 mg bid (n=85)", "value": "1 (1.2) n (%)"}, {"measurement": "Constipation, any-grade TEAE", "setting": "monotherapy 100 mg bid (n=85)", "value": "18 (21.2) n (%)"}, {"measurement": "Decreased appetite, any-grade TEAE", "setting": "monotherapy 100 mg bid (n=85)", "value": "17 (20.0) n (%)"}, {"measurement": "Diarrhoea, any-grade TEAE", "setting": "monotherapy 100 mg bid (n=85)", "value": "5 (5.9) n (%)"}, {"measurement": "Fatigue, any-grade TEAE", "setting": "monotherapy 100 mg bid (n=85)", "value": "23 (27.1) n (%)"}, {"measurement": "Fatigue, grade ≥3 TEAE", "setting": "monotherapy 100 mg bid (n=85)", "value": "6 (7.1) n (%)"}, {"measurement": "Hypoalbuminaemia, any-grade TEAE", "setting": "monotherapy 100 mg bid (n=85)", "value": "6 (7.1) n (%)"}, {"measurement": "Hyponatraemia, any-grade TEAE", "setting": "monotherapy 100 mg bid (n=85)", "value": "5 (5.9) n (%)"}, {"measurement": "Hyponatraemia, grade ≥3 TEAE", "setting": "monotherapy 100 mg bid (n=85)", "value": "2 (2.4) n (%)"}, {"measurement": "Malignant neoplasm progression, grade ≥3 TEAE", "setting": "monotherapy 100 mg bid (n=85)", "value": "5 (5.9) n (%)"}, {"measurement": "Nausea, any-grade TEAE", "setting": "monotherapy 100 mg bid (n=85)", "value": "18 (21.2) n (%)"}, {"measurement": "Oedema peripheral, any-grade TEAE", "setting": "monotherapy 100 mg bid (n=85)", "value": "13 (15.3) n (%)"}, {"measurement": "Vomiting, any-grade TEAE", "setting": "monotherapy 100 mg bid (n=85)", "value": "9 (10.6) n (%)"}, {"measurement": "Colitis, irTEAE", "setting": "monotherapy 100 mg bid (n=85), related to INCB001158 treatment", "value": "1 (1.2)¶ n (%)"}, {"measurement": "ALT increased, any-grade TEAE", "setting": "monotherapy 150 mg bid (n=7)", "value": "1 (14.3) n (%)"}, {"measurement": "AST increased, any-grade TEAE", "setting": "monotherapy 150 mg bid (n=7)", "value": "1 (14.3) n (%)"}, {"measurement": "Abdominal pain, any-grade TEAE", "setting": "monotherapy 150 mg bid (n=7)", "value": "1 (14.3) n (%)"}, {"measurement": "Abdominal pain, grade ≥3 TEAE", "setting": "monotherapy 150 mg bid (n=7)", "value": "0 n (%)"}, {"measurement": "Anaemia, any-grade TEAE", "setting": "monotherapy 150 mg bid (n=7)", "value": "0 n (%)"}, {"measurement": "Anaemia, grade ≥3 TEAE", "setting": "monotherapy 150 mg bid (n=7)", "value": "0 n (%)"}, {"measurement": "Any TEAE", "setting": "monotherapy 150 mg bid (n=7)", "value": "7 (100.0) n (%)"}, {"measurement": "Any grade ≥3 TEAE", "setting": "monotherapy 150 mg bid (n=7)", "value": "1 (14.3) n (%)"}, {"measurement": "Any irTEAE", "setting": "monotherapy 150 mg bid (n=7)", "value": "0 n (%)"}, {"measurement": "Colitis, irTEAE", "setting": "monotherapy 150 mg bid (n=7)", "value": "0 n (%)"}, {"measurement": "Constipation, any-grade TEAE", "setting": "monotherapy 150 mg bid (n=7)", "value": "2 (28.6) n (%)"}, {"measurement": "Decreased appetite, any-grade TEAE", "setting": "monotherapy 150 mg bid (n=7)", "value": "2 (28.6) n (%)"}, {"measurement": "Diarrhoea, any-grade TEAE", "setting": "monotherapy 150 mg bid (n=7)", "value": "1 (14.3) n (%)"}, {"measurement": "Fatigue, any-grade TEAE", "setting": "monotherapy 150 mg bid (n=7)", "value": "3 (42.9) n (%)"}, {"measurement": "Fatigue, grade ≥3 TEAE", "setting": "monotherapy 150 mg bid (n=7)", "value": "0 n (%)"}, {"measurement": "Hypoalbuminaemia, any-grade TEAE", "setting": "monotherapy 150 mg bid (n=7)", "value": "1 (14.3) n (%)"}, {"measurement": "Hyponatraemia, any-grade TEAE", "setting": "monotherapy 150 mg bid (n=7)", "value": "1 (14.3) n (%)"}, {"measurement": "Hyponatraemia, grade ≥3 TEAE", "setting": "monotherapy 150 mg bid (n=7)", "value": "1 (14.3) n (%)"}, {"measurement": "Malignant neoplasm progression, grade ≥3 TEAE", "setting": "monotherapy 150 mg bid (n=7)", "value": "0 n (%)"}, {"measurement": "Nausea, any-grade TEAE", "setting": "monotherapy 150 mg bid (n=7)", "value": "1 (14.3) n (%)"}, {"measurement": "Oedema peripheral, any-grade TEAE", "setting": "monotherapy 150 mg bid (n=7)", "value": "1 (14.3) n (%)"}, {"measurement": "Vomiting, any-grade TEAE", "setting": "monotherapy 150 mg bid (n=7)", "value": "0 n (%)"}, {"measurement": "DLT", "setting": "monotherapy 150 mg two times per day, one DLT", "value": "treatment-related grade 2 malaise"}, {"measurement": "TEAEs leading to INCB001158 discontinuation", "setting": "monotherapy (8 patients)", "value": 7.5, "unit": "%"}, {"measurement": "fatal TEAEs", "setting": "monotherapy (10 patients), none considered related to INCB001158", "value": 9.3, "unit": "%"}, {"measurement": "TEAEs leading to INCB001158 dose interruption", "setting": "monotherapy (33 patients)", "value": 30.8, "unit": "%"}, {"measurement": "Serious TEAEs", "setting": "monotherapy (36 patients)", "value": 33.6, "unit": "%"}, {"measurement": "patients with grade ≥3 TEAEs", "setting": "monotherapy (N=107)", "value": 45.8, "unit": "%"}, {"measurement": "INCB001158-related fatigue", "setting": "monotherapy (n=10/107)", "value": 9.3, "unit": "%"}, {"measurement": "INCB001158-related nausea", "setting": "monotherapy (n=10/107)", "value": 9.3, "unit": "%"}, {"measurement": "TEAEs grade 1/2 in severity", "setting": "monotherapy Parts 1a/2", "value": 54.2, "unit": "%"}, {"measurement": "ALT increased, any-grade TEAE", "setting": "monotherapy Total (N=107)", "value": "5 (4.7) n (%)"}, {"measurement": "AST increased, any-grade TEAE", "setting": "monotherapy Total (N=107)", "value": "10 (9.3) n (%)"}, {"measurement": "Abdominal pain, any-grade TEAE", "setting": "monotherapy Total (N=107)", "value": "18 (16.8) n (%)"}, {"measurement": "Abdominal pain, grade ≥3 TEAE", "setting": "monotherapy Total (N=107)", "value": "6 (5.6) n (%)"}, {"measurement": "Anaemia, any-grade TEAE", "setting": "monotherapy Total (N=107)", "value": "17 (15.9) n (%)"}, {"measurement": "Anaemia, grade ≥3 TEAE", "setting": "monotherapy Total (N=107)", "value": "6 (5.6) n (%)"}, {"measurement": "Any TEAE", "setting": "monotherapy Total (N=107)", "value": "102 (95.3) n (%)"}, {"measurement": "Any grade ≥3 TEAE", "setting": "monotherapy Total (N=107)", "value": "49 (45.8) n (%)"}, {"measurement": "Any irTEAE", "setting": "monotherapy Total (N=107)", "value": "1 (0.9) n (%)"}, {"measurement": "Colitis, irTEAE", "setting": "monotherapy Total (N=107)", "value": "1 (0.9) n (%)"}, {"measurement": "Constipation, any-grade TEAE", "setting": "monotherapy Total (N=107)", "value": "23 (21.5) n (%)"}, {"measurement": "Decreased appetite, any-grade TEAE", "setting": "monotherapy Total (N=107)", "value": "21 (19.6) n (%)"}, {"measurement": "Diarrhoea, any-grade TEAE", "setting": "monotherapy Total (N=107)", "value": "6 (5.6) n (%)"}, {"measurement": "Fatigue, any-grade TEAE", "setting": "monotherapy Total (N=107)", "value": "30 (28.0) n (%)"}, {"measurement": "Fatigue, grade ≥3 TEAE", "setting": "monotherapy Total (N=107)", "value": "6 (5.6) n (%)"}, {"measurement": "Hypoalbuminaemia, any-grade TEAE", "setting": "monotherapy Total (N=107)", "value": "7 (6.5) n (%)"}, {"measurement": "Hyponatraemia, any-grade TEAE", "setting": "monotherapy Total (N=107)", "value": "7 (6.5) n (%)"}, {"measurement": "Hyponatraemia, grade ≥3 TEAE", "setting": "monotherapy Total (N=107)", "value": "3 (2.8) n (%)"}, {"measurement": "Malignant neoplasm progression, grade ≥3 TEAE", "setting": "monotherapy Total (N=107)", "value": "5 (4.7) n (%)"}, {"measurement": "Nausea, any-grade TEAE", "setting": "monotherapy Total (N=107)", "value": "24 (22.4) n (%)"}, {"measurement": "Oedema peripheral, any-grade TEAE", "setting": "monotherapy Total (N=107)", "value": "16 (15.0) n (%)"}, {"measurement": "Vomiting, any-grade TEAE", "setting": "monotherapy Total (N=107)", "value": "14 (13.1) n (%)"}, {"measurement": "tolerability", "setting": "monotherapy and combination with pembrolizumab", "value": "generally well tolerated"}, {"measurement": "patients with INCB001158-related TEAEs", "setting": "monotherapy, safety-evaluable population", "value": 43, "unit": "n"}, {"measurement": "immune-related TEAE of colitis", "setting": "monotherapy, one patient, led to discontinuation", "value": 0.9, "unit": "%"}, {"measurement": "serious INCB001158-related TEAE", "setting": "monotherapy, one patient, recovered/resolved", "value": "grade 3 adrenal haemorrhage"}, {"measurement": "maximum tolerated dose", "setting": "up to 150 mg two times per day", "value": "No maximum tolerated dose was reached"}]}]}
